Measured values as given in ChEMBL document CHEMBL4130606, “Ophiobolins from the Mangrove Fungus Aspergillus ustus” (J Nat Prod, 2018).
Where a name gives a salt, the structure may show the parent alone. Calls of active or inactive are those of the source. The calls are words filed in the database; no cut-off is given here.

Columns and labels:
A549 = test: Cytotoxicity against human A549 cells after 72 hrs by MTT assay; assay type: functional, cell-based; conditions: A549, 72 h
Summary of the method: (§1)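 MTT viability assay on human cell lines, with values given as IC50. Lines used: gemcitabine-resistant pancreatic cancer G3K, breast adenocarcinoma MCF-7, its adriamycin-resistant subline MCF-7/Adr, triple-negative breast cancer MDA-MB-231, nontumorigenic breast epithelial MCF10A, non-small-cell lung cancer A549, and promyelocytic leukemia HL-60.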

HL-60 = test: Cytotoxicity against human HL60 cells after 72 hrs by MTT assay; assay type: functional, cell-based; conditions: HL-60, 72 h; summary of the method: as §1
Candida albicans = test: Antimicrobial activity against Candida albicans ATCC 10231 at 1 ug after 24 hrs by paper disc agar diffusion method; assay type: functional, organism-based
Klebsiella aerogenes = test: Antimicrobial activity against Enterobacter aerogenes ATCC 13048 at 1 ug after 24 hrs by paper disc agar diffusion method; assay type: functional, organism-based
NCI/ADR-RES = test: Cytotoxicity against human MCF7/ADR cells after 72 hrs by MTT assay; assay type: functional, cell-based; summary of the method: as §1
MCF7 = test: Cytotoxicity against human MCF7 cells after 72 hrs by MTT assay; assay type: functional, cell-based; conditions: MCF7, 72 h; summary of the method: as §1
Bacillus subtilis = test: Antimicrobial activity against Bacillus subtilis ATCC 6051 at 1 ug after 24 hrs by paper disc agar diffusion method; assay type: functional, organism-based
MDA-MB-231 = test: Cytotoxicity against human MDA-MB-231 cells after 72 hrs by MTT assay; assay type: functional, cell-based; conditions: MDA-MB-231, 72 h
Pseudomonas aeruginosa = test: Antimicrobial activity against Pseudomonas aeruginosa ATCC 10145 at 1 ug after 24 hrs by paper disc agar diffusion method; assay type: functional, organism-based
Escherichia coli = test: Antimicrobial activity against Escherichia coli ATCC 11775 at 1 ug after 24 hrs by paper disc agar diffusion method; assay type: functional, organism-based; conditions: DSM 30083 = JCM 1649 = ATCC 11775
[1] = Cytotoxicity against human G3K cells after 72 hrs by MTT assay; assay type: functional, cell-based; summary of the method: as §1
MCF-10A = test: Cytotoxicity against human MCF10A cells after 72 hrs by MTT assay; assay type: functional, cell-based; summary of the method: as §1

Row | SMILES | IC50 (A549) [µM] | IC50 (HL-60) [µM] | Activity (Candida albicans) | Activity (Klebsiella aerogenes) | IC50 (NCI/ADR-RES) [µM] | IC50 (MCF7) [µM] | Activity (Bacillus subtilis) | IC50 (MDA-MB-231) [µM] | Activity (Pseudomonas aeruginosa) | Activity (Escherichia coli) | IC50 [1] [µM] | IC50 (MCF-10A) [µM]
1 | CC(C)=C/C=C\[C@H](C)[C@H]1CC[C@]2(C)C[C@H]3[C@H](C(=O)C[C@@]3(C)O)/C(C)=C\C[C@@H]12 | 15.1 | 7 | – | – | – | – | – | – | – | – | – | –
2 | CC(C)=C/C=C\[C@H](C)[C@H]1CC[C@]2(C)C[C@@H]3C(C)=CC(=O)[C@H]3/C(CO)=C\C[C@@H]12 | > 50 | > 50 | inactive | inactive | > 40 | > 40 | inactive | > 20 | inactive | inactive | 1.9 | –
3 | CC(C)=C/C=C\[C@H](C)[C@H]1CC[C@]2(C)C[C@H]3[C@H]4/C(=C\C[C@@H]12)C(=O)O[C@H]4C[C@@]3(C)O | > 50 | > 50 | inactive | inactive | > 40 | > 40 | inactive | > 40 | inactive | inactive | > 20 | –
4 | CC(C)=C/C=C\[C@H](C)[C@H]1CC[C@]2(C)C[C@@H]3C(C)=CC(=O)[C@@H]3/C(C=O)=C\C[C@@H]12 | – | – | – | – | 34.6 | 22.9 | – | 14.1 | – | – | 9.5 | > 40
5 | CO[C@@H]1O[C@@]2(OC)C[C@@](C)(O)[C@H]3C[C@@]4(C)CC[C@H]([C@@H](C)/C=C\C=C(C)C)[C@@H]4C/C=C/1[C@H]32 | 0.6 | 0.8 | inactive | inactive | – | – | inactive | – | inactive | inactive | – | –
6 | CC(C)=C/C=C\[C@H](C)[C@H]1CC[C@]2(C)CC3=C(C(=O)C[C@H]3C)/C(C=O)=C\C[C@@H]12 | – | – | – | – | > 40 | > 40 | – | 39.8 | – | – | > 20 | –
7 | CO[C@H]1O[C@]2(OC)C[C@@](C)(O)[C@H]3C[C@@]4(C)CC[C@H]([C@@H](C)/C=C\C=C(C)C)[C@@H]4C/C=C/1[C@@H]32 | – | – | inactive | inactive | 7.9 | 9.4 | inactive | 21.4 | inactive | inactive | > 20 | > 40
8 | CC(C)=C/C=C\[C@H](C)[C@H]1CC[C@]2(C)C[C@H]3[C@H](C(=O)C[C@@]3(C)O)/C(C=O)=C\C[C@@H]12 | – | – | – | – | 4.1 | 5.1 | – | 5.9 | – | – | > 20 | 8.4
9 | CC(C)=C/C=C\[C@H](C)[C@H]1CC[C@]2(C)C[C@@H]3C(C)=CC(=O)[C@H]3/C(C=O)=C\C[C@@H]12 | – | – | inactive | inactive | 35.4 | 15.4 | inactive | 11.6 | inactive | inactive | 16.8 | > 40
10 | COc1cccc2c1C(=O)c1c(O)c3c(c(O)c1C2=O)C[C@@](O)(C(=O)CO)C[C@@H]3O[C@H]1C[C@H](N)[C@H](O)[C@H](C)O1 [DOXORUBICIN HYDROCHLORIDE] | – | – | – | – | 2.9 | 0.1 | – | – | – | – | 45 | 0.2
11 | CC(C)=C/C=C\[C@H](C)[C@H]1CC[C@]2(C)C[C@H]3[C@@H]4/C(=C\C[C@@H]12)C(=O)O[C@]4(O)C[C@@]3(C)O | – | – | inactive | inactive | > 40 | > 40 | inactive | > 40 | inactive | inactive | > 20 | –
12 | CC(C)=C/C=C\[C@H](C)[C@H]1CC[C@]2(C)C[C@H]3[C@@H]4/C(=C\C[C@@H]12)CO[C@@H]4C[C@@]3(C)O | – | – | – | – | > 40 | > 40 | – | > 40 | – | – | > 20 | –
13 | CO[C@@H]1O[C@]2(OC)C[C@@](C)(O)[C@H]3C[C@@]4(C)CC[C@H]([C@@H](C)/C=C\C=C(C)C)[C@@H]4C/C=C/1[C@@H]32 | – | – | inactive | inactive | 5.4 | 13.2 | inactive | 18.5 | inactive | inactive | 19.1 | > 40
14 | CC(C)=C/C=C\[C@H](C)[C@H]1CC[C@]2(C)C[C@H]3[C@@H](C(=O)C[C@@]3(C)O)/C(C=O)=C\C[C@@H]12 | – | – | inactive | inactive | 26.1 | 12.8 | inactive | 4.1 | inactive | inactive | 6.8 | > 40
15 | CC(C)=C/C=C\[C@H](C)[C@H]1CC[C@]2(C)CC3=C(C(=O)C[C@H]3C)/C(CO)=C\C[C@@H]12 | – | – | – | – | > 40 | > 40 | – | > 40 | – | – | > 20 | –
16 | CO[C@H]1O[C@@]2(OC)C[C@@](C)(O)[C@H]3C[C@@]4(C)CC[C@H]([C@@H](C)/C=C\C=C(C)C)[C@@H]4C/C=C/1[C@H]32 [OPHIOBOLIN O] | 2.4 | 1.7 | inactive | inactive | – | – | inactive | – | inactive | inactive | – | –
17 | CO[C@H]1C[C@H]2[C@@H]([C@@H](C)/C=C\C=C(C)C)CC[C@]2(C)C[C@H]2[C@H]3C1=CO[C@H]3C[C@@]2(C)O | – | – | – | – | > 40 | > 40 | – | > 40 | – | – | > 20 | –
18 | CC1=CC(=O)[C@H]2/C(C=O)=C\C[C@H]3[C@@H]([C@@H](C)/C=C\[C@@H](O)C(C)(C)O)CC[C@]3(C)C[C@H]12 | 33.8 | 7.2 | – | – | – | – | – | – | – | – | – | –
